The subject of data set [1] is Mus musculus. Briefly: Effect on incorporation of glycerol-d8 into triolein in wild type mouse by measuring atom percent excess at 200 mg/kg, po dosed 1 hr before of 100 mg/kg, iv glycerol-d8 and measured 30 mins post glycerol-d8 dosing by LC-MS method. The data set is classed as functional, organism-based. In outline:
(§1)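 Fed mice (wild type or human MOGAT3 transgenic), studied 8 AM–12 PM. Oral dosing in 0.5% methyl cellulose in saline, alone or with DGAT1 inhibitor (30 mg/kg) and DGAT2 inhibitor (10 mg/kg). After 1 h, 100 mg/kg uniformly labelled D8-glycerol (10 mg/mL in saline) given by tail vein. EDTA plasma taken 30 min later; D5-glycerol enrichment in triolein (18:1/18:1/18:1) measured by LC/MS, reported as mean atom percent excess ± SE.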

Data set [2] is described as follows: Genotoxicity in micronucleus (unknown origin) by micronucleus assay.
The next data set addresses Cytochrome P450 3A4 (Homo sapiens, UniProt P08684). Briefly: Inhibition of human CYP3A4. The data set is classed as ADME.
The subject of data set [3] is Mus musculus. Briefly: In-vivo inhibition of MGAT3-mediated TAG synthesis in human MGAT3 transgenic mouse assessed as reduction in incorporation of glycerol-d8 in to triolein expressed as atom percent excess at 200 mg/kg, po dosed 1 hr before of 100 mg/kg, iv glycerol-d8 and measured 30 mins post glycerol-d8 dosing by LC-MS method. The data set is classed as functional, organism-based. In outline: as §1

Data set [4] concerns the target T1, Diacylglycerol O-acyltransferase 1 (Homo sapiens, UniProt O75907).
T1 sequence (O75907 whole entry): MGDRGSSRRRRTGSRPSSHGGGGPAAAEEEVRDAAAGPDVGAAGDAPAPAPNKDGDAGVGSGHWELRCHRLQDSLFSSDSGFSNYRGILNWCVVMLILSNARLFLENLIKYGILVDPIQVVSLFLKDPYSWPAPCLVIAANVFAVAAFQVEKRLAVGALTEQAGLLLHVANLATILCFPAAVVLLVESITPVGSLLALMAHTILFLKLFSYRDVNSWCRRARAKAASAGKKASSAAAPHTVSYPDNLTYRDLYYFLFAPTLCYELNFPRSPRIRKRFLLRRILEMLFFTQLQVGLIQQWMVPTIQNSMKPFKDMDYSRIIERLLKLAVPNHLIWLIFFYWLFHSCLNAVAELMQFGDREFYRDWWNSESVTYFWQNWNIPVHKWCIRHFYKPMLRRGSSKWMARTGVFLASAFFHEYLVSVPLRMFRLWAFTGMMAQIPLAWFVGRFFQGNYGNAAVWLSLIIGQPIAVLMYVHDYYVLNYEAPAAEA
Briefly: Inhibition of DGAT1 (unknown origin) assessed as effect on incorporation of [1-14C]decanoyl moiety into TG using [1-14C]decanoyl-CoA and 1,2-didecanoyl-sn-glycerol as substrates.

In data set [5] the test system is Mus musculus. Nature of the data set: Effect on incorporation of glycerol-d8 into triolein in wild type mouse by measuring atom percent excess at 200 mg/kg, po dosed 1 hr before of 100 mg/kg, iv glycerol-d8 and measured 30 mins post glycerol-d8 dosing and co-treated with 30 mg/kg for DGAT1 inhibitor-12 and 10 mg/kg for DGAT2 inhibitor-13 by LC-MS method. Type of data set: functional, organism-based. Summed up:
(§2)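 Fed mice (wild type or human MOGAT3 transgenic) were studied between 8 AM and 12 PM. Inhibitors were given orally in 0.5% methyl cellulose in saline. After 1 h, D8-glycerol (10 mg/mL in saline) was injected into the tail vein. Blood was taken into EDTA 30 min later and plasma lipids extracted. D5-glycerol in triolein (18:1/18:1/18:1) was measured by LC/MS as atom percent excess, mean ± SE.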

Data set [6] in a line: Systemic clearance in mouse at 1 mg/kg, iv. Type of data set: ADME, organism-based. Particulars: in vivo. Summed up:
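Single 1 mg/kg intravenous dose in mice; systemic clearance, volume of distribution and effective half-life derived from plasma pharmacokinetics.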

Data set [7] concerns Mus musculus. Nature of the data set: In-vivo inhibition of MGAT3-mediated TAG synthesis in human MGAT3 transgenic mouse assessed as reduction in incorporation of glycerol-d8 in to triolein expressed as atom percent excess at 200 mg/kg, po dosed 1 hr before of 100 mg/kg, iv glycerol-d8 and measured 30 mins post glycerol-d8 dosing and co-treated with 30 mg/kg for DGAT1 inhibitor-12 and 10 mg/kg for DGAT2 inhibitor-13 by LC-MS method. Type of data set: functional, organism-based. In outline: as §2

Each structure is given as a SMILES string. Active and inactive are the calls of the source. The calls are words filed in the database; no cut-off is given here.

Chain of Cytochrome P450 3A4 (P08684 whole entry): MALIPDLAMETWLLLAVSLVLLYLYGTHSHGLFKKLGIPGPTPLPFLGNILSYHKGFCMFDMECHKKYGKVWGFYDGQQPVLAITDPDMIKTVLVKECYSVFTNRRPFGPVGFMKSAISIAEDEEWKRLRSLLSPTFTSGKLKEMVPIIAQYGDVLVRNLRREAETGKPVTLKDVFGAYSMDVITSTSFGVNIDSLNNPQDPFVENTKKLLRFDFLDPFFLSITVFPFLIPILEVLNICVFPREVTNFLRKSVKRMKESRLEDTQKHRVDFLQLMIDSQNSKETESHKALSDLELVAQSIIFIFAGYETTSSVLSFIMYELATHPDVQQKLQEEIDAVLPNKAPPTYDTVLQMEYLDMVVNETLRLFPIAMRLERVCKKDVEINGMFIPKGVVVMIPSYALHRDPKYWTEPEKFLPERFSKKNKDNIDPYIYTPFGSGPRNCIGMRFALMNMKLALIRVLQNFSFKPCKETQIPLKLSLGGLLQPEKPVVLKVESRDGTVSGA

Consider `COc1cccc(CC(=O)N2Cc3ccc(S(=O)(=O)Nc4cnn(C5CCC5)n4)cc3C2)c1`, for which the result in the data set with Mus musculus [1] and in the data set on Mus musculus [5] was inactive. Also, the Activity result in data set [2] is reported as “Non-toxic”. For the same compound, the “inhibition (INH)” value on Cytochrome P450 3A4 is “Not Active”. Besides, in the data set with Mus musculus [3], the inhibition result was “inactive”. Also, the IC50 (commonly the concentration at which inhibition is half-maximal) in data set [4] was > 50 µM. For the same compound, the clearance (in general, the rate of elimination divided by the concentration) in data set [6] turned out to be 1.4 mL/min/kg. Further, in the data set on Mus musculus [7], the inhibition result was “Active”.
